Reference: paper PMC3483416 (Archives of biochemistry and biophysics, 2012)
Like-named read-outs stand apart in the source and are kept apart here.

Tests used:
[1] = assay type: physicochemical; settings: 50μM BclXL, 1°C/min
[2] = ANS fluorescence in the presence of BclXL; assay type: binding; settings: for ANS fluorescence enhancement: 5μM BclXL, excess ANS, excitation 375nm, 25 °C
Procedure, shortened: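 Full-length human BclXL (residues 1–233, N-His, E. coli-expressed, Ni-NTA purified) at 5 μM with excess ANS in 50 mM acetate pH 4, phosphate pH 6, Tris pH 8 or CAPS pH 10. 25 °C; excitation 375 nm; emission 400–600 nm; 2.5-nm bandwidths. ANS-alone background subtracted. Enhancement = (Φ−Φo)/Φo × 100%, where Φ is the integrated spectral area. At least three repeats.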

In the case of “full-length BclXL: Full-length human BclXL (residues 1-233), N-terminal His-tag, expressed in Escherichia coli”, the “melting temperature (no melting transition up to)” value ([1]; pH 4, 50mM buffer, 3atm) is reported as greater than 120 °C, the “melting temperature (Tm), first transition” value ([1]; pH 6, attributed to dissociation of dimer into monomers) is reported as “around 55 °C” and the “melting temperature (Tm), second transition” value ([1]; pH 6, attributed to unfolding of monomers) is reported as roughly 70 °C. The “melting temperature (Tm), first transition” value ([1]; pH 10, dissociation of dimer into monomers) was “around 60 °C”, the “melting temperature (Tm), second transition” value ([1]; pH 10, unfolding of monomers) was roughly 90 °C and the “ANS emission maximum upon binding to BclXL” value ([2]; blue-shifted from 515nm in water) was “around 475 nm”. For the same substance, the ANS fluorescence enhancement ([2]; pH 4) was roughly 15 fold, the ANS fluorescence enhancement ([2]; pH 6) was 2 fold and the ANS fluorescence enhancement ([2]; pH 8) was “about 5 fold”. The ANS fluorescence enhancement ([2]; pH 10) was “about 5 fold”.
